SMILES strings stand for the structures. Active and inactive are the calls of the source. No cut-off for these calls is given here.

This is an account of results in ChEMBL document CHEMBL1124639, “Synthesis and in vitro pharmacology of arpromidine and related phenyl(pyridylalkyl)guanidines, a potential new class of positive inotropic drugs” (J Med Chem, 1989).

The target in experiment [1] is Histamine H2 receptor (Cavia porcellus) (UniProt P47747). In words: Potency at H2 receptor compared to histamine from mean pD2 value in right atrium of guinea pig. Type of experiment: functional, tissue-based. The settings on record: Cardiac atrium. In a few lines: (§1)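 Spontaneously beating isolated guinea pig right atrium with a positive chronotropic read-out. Cumulative concentration-response curves were run against histamine dihydrochloride as the standard. Incubation after each concentration was usually 25 min, adjusted until equilibrium. H2 selectivity was checked with cimetidine (10 µM and 1 µM) and metoprolol (1 µM). Potency relative to histamine = 1 was calculated from mean pD2 values.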
Chain of Histamine H2 receptor (Cavia porcellus) (P47747 whole entry): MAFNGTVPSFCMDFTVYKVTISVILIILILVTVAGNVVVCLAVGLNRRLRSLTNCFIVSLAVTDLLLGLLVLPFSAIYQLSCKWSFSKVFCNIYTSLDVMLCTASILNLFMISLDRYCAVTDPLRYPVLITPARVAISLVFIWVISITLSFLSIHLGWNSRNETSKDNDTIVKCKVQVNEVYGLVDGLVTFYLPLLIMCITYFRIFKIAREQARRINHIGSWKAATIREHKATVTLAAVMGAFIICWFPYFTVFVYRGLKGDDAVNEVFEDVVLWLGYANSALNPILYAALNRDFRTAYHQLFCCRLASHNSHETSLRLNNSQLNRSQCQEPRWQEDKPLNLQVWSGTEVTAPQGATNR

For experiment [2] the target is unchanged. In words: H2 receptor agonist activity relative to histamine on isolated right atrium of guinea pig. Type of experiment: functional, tissue-based. The note with it: Cardiac atrium. Summed up: as §1
The species entered for experiment [3] is Cavia porcellus. Put plainly: Relative potency with impromidine (100%) in isolated perfused guinea pig heart. Type of experiment: functional. Summed up:
(§2)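 Langendorff-perfused isolated guinea pig heart. Compounds were given as a bolus injected into the perfusion stream, with impromidine as reference. Net increases in LV dp/dtmax, heart rate and coronary flow were expressed against impromidine = 100% in a control group (n = 6 each). Relative potency was taken from molar ED50 ratios versus impromidine = 100%.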

Experiment [4] deals with Histamine H2 receptor (Cavia porcellus) (UniProt P47747). Put plainly: H2 receptor agonistic activity in isolated right atrium of guinea pig compared to histamine. Type of experiment: functional, tissue-based. The settings on record: Cardiac atrium. In a few lines:
as §1

The species entered for experiment [5] is Cavia porcellus. In words: Chronotropic effect assessed from maximal increase in delta LV (dp/dtmax) in isolated perfused guinea pig heart. Type of experiment: functional. The note with it: in the assay text read “Inotropic effect” for “Chronotropic effect”. Summed up:
as §2

Experiment [6] is filed under the species Cavia porcellus. In words: Increase in coronary flow with maximal inotropic response in isolated perfused guinea pig heart. Type of experiment: functional. Set-up: unit not given beside the values. Summed up:
as §2

For experiment [7], the target named is Histamine H2 receptor (Cavia porcellus) (UniProt P47747). Put plainly: Agonist activity at H2 receptor relative to histamine on electrically stimulated papillary muscle of guinea pig. Type of experiment: functional, tissue-based. In a few lines:
(§3)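 Isolated right-ventricular papillary muscle from guinea pig, electrically paced at 1 Hz with 1 ms pulses, in Krebs-Henseleit solution gassed with O2/CO2 95:5 at 32.5 °C. Compounds were tested as hydrohalide salts. Cumulative concentration-response curves of contractile force were run against histamine as the standard agonist. […] relative potency were taken from pD2, with histamine maximum = 1.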

The species named for experiment [8] is Cavia porcellus. Put plainly: (§4) Increase in heart rate with maximal inotropic response in isolated perfused guinea pig heart. Set-up: unit not given beside the values. Type of experiment: functional. Summed up:
as §2

Experiment [9] addresses Histamine H2 receptor (Cavia porcellus) (UniProt P47747). Put plainly: Intrinsic activity at H2 receptor in electrically stimulated guinea pig papillary muscle. Type of experiment: functional, tissue-based. Summed up: as §3
Experiment [10] deals with T1, Histamine H1 receptor (Cavia porcellus, UniProt P31389). In words: Antagonist activity at histamine H1 receptor against histamine in isolated ileum of guinea pig. The note with it: read-out: pA2 (converted). Type of experiment: functional, tissue-based. In a few lines: (§5)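 Isolated guinea pig ileum contracted by histamine, with histamine dihydrochloride as the standard agonist in cumulative dose-response curves. pA2 was derived. For compounds that depressed the histamine maximum at 10 µM, -log KB was taken at 3 µM antagonist from log(DR-1) = log[ant.] - log KB.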
T1 sequence (P31389 whole entry): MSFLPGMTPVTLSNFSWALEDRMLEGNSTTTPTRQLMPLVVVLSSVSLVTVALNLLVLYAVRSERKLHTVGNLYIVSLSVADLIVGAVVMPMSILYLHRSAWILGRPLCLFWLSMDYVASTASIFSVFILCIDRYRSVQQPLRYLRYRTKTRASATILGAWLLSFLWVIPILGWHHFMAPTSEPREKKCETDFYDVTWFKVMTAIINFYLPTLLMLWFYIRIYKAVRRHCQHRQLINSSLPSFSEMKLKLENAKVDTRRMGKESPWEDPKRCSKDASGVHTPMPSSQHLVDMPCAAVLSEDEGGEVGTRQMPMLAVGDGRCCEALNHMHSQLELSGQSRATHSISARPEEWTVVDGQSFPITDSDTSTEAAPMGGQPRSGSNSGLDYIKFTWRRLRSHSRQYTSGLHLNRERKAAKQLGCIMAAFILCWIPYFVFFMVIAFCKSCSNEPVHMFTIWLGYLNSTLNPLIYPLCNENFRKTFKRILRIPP

In experiment [11] the target is Histamine H2 receptor (Cavia porcellus) (UniProt P47747). In words: Intrinsic activity (as a measure of agonism) on electrically stimulated papillary muscle of guinea pig. Type of experiment: functional, tissue-based. The settings on record: Muscle tissue. In a few lines: as §3
Experiment [12] shares this target. In words: Histamine H2 receptor agonism relative to histamine on isolated guinea pig right atrium. The note with it: Cardiac atrium. Type of experiment: functional, tissue-based. Summed up: as §1
The target is the same in experiment [13]. In words: Histamine H2 receptor agonistic activity (as a measure of agonism) at the isolated right atrium of guinea pig, activity relative to histamine. Type of experiment: functional, tissue-based. The note with it: Cardiac atrium. Summed up:
as §1

Experiment [14] has the same target. Put plainly: Agonistic activity relative to histamine on electrically stimulated papillary muscle of guinea pig. Type of experiment: functional, tissue-based. The settings on record: Muscle tissue. In a few lines:
as §3

For experiment [15] the target is unchanged. In words: Potency relative to histamine calculated from mean pD2 value in guinea pig right atrium. Type of experiment: functional, tissue-based. The note with it: Cardiac atrium. In a few lines: as §1
Experiment [16] shares this target. Put plainly: Compound was tested for histamine H2 receptor agonistic activity of compound relative to histamine on isolated right atrium of guinea pig;NA means inactive as agonist at </=10 uM. Type of experiment: functional, tissue-based. The note with it: Cardiac atrium. In a few lines:
as §1

The target of experiment [17] is T1, Histamine H1 receptor. In words: Antagonist activity at histamine H1 receptor against histamine in isolated ileum of guinea pig. The note with it: read-out: pA2 (converted). Type of experiment: functional, tissue-based. Summed up: as §5
The species entered for experiment [18] is Cavia porcellus. Described as §4. Type of experiment: functional. Summed up: as §2

With `N=C(NCCCc1c[nH]cn1)NCCC(c1ccc(F)c(F)c1)c1ccccn1` (stereo unspecified), the Relative potency was 132 in experiment [1] and 240 in experiment [3]. Further, the figures for the pD2 in experiment [2] and in [7] were 8.12 and 7.9, respectively. Besides, the Intrinsic activity in [4] is 1; in experiment [9] it was 0.8. Further, the “Delta LV” value in experiment [5] is 123. The molecule further showed a Delta coronary flow in experiment [6] of 108. Moreover, the Delta heart rate in [8] is given as 85.
In [1], `N=C(NCCCc1c[nH]cn1)NCCC(c1ccncc1)c1ccc(F)cc1` (stereo unspecified) gave a Relative potency of 42.7. Moreover, the pD2 in [2] is 7.63; in [7] it was 7.28. In addition, the Intrinsic activity worked out at 1 in experiment [4] and 0.9 in experiment [9]. For the same molecule, in experiment [10], the Kb is 37.2 nM.
On to `N=C(NCCCc1c[nH]cn1)NCCC(c1ccc(Cl)c(Cl)c1)c1ccccn1` (stereo unspecified), for which the figures for the Intrinsic activity in [11] and in experiment [13] were 0.8 and 1, respectively. Also, the Relative potency was 221 in [3] and 155 in experiment [15]. For the same molecule, the figures for the pD2 in experiment [12] and in [14] were 8.19 and 7.54, respectively. Moreover, the “Delta LV” value in [5] came to 121. In addition, the Delta coronary flow in experiment [6] is 128. Further, in experiment [8], the Delta heart rate was determined as 62. The Kb in experiment [10] is 79.4 nM.
In the case of `N=C(N)NCCC(c1ccc(F)cc1)c1ccccn1` (stereo unspecified), in experiment [16], the Intrinsic activity entry was “inactive”. In addition, in experiment [10], the Kb was 229 nM.
With `N=C(NCCCc1c[nH]cn1)NCCC(c1ccccn1)c1ccccc1Cl` (stereo unspecified), the Relative potency in experiment [1] was determined as 22.4. In [2], this molecule returned a pD2 of 7.35. Also, the Intrinsic activity in [4] stood at 0.9. Further, in experiment [10], the Kb was 513 nM.
As for `N=C(NCCCc1c[nH]cn1)NCCC(c1ccc(Cl)cc1)c1ccccn1` (stereo unspecified), the values for the Intrinsic activity in [11] and in experiment [13] were 0.8 and 1, respectively. Besides, the Relative potency in [3] was 90; in experiment [15] it was 69.2. Also, the pD2 in experiment [12] turned out to be 7.84; in [14], 7.39. Moreover, in [5], the “Delta LV” value was 91. This molecule also gave a Delta coronary flow in [6] of 103. In experiment [8], this molecule returned a Delta heart rate of 62. The Kb in experiment [10] was 77.6 nM.
With `N/C(=N\CCC(c1ccc(O)cc1)c1ccccn1)NCCCc1c[nH]cn1` (stereo unspecified), the Kb in experiment [17] is 661 nM. In experiment [12], this molecule came in with a pD2 of 6.63. The Intrinsic activity in experiment [13] is 1. Moreover, the Relative potency in [15] was 4.3.
The molecule `N=C(NCCCc1c[nH]cn1)NCCC(c1ccccc1)c1ccccn1` (stereo unspecified) displayed a Delta heart rate in [18] of 70. Further, the Intrinsic activity in [11] came to 0.7; in [13] it was 1. For the same molecule, the Relative potency is 63 in experiment [3] and 24.5 in experiment [15]. Moreover, the pD2 in [12] is 7.39; in [14] it was 7.37. In experiment [5], the “Delta LV” value was found to be 76. In experiment [6], this molecule displayed a Delta coronary flow of 121. In [10], the Kb was 97.7 nM.
For `N=C(NCCCc1c[nH]cn1)NCCC(c1ccccc1)c1ccc(Cl)cc1` (stereo unspecified), the Relative potency in [1] came to 13.2. For the same molecule, the pD2 is 7.12 in experiment [2] and 5.83 in [7]. The Intrinsic activity in experiment [4] worked out at 1; in experiment [9], 0.8. Besides, the Kb in experiment [10] is 97.7 nM.
For `Cc1ccc(C(CC/N=C(\N)NCCCc2c[nH]cn2)c2ccccn2)cc1` (stereo unspecified), the Intrinsic activity in [11] and in experiment [13] was 1 each time. The Relative potency in experiment [3] was 138; in experiment [15], 51.3. The pD2 in experiment [12] was found to be 7.71; in experiment [14], 7.15. Also, the “Delta LV” value in experiment [5] was determined as 96. Besides, in experiment [6], the Delta coronary flow was 59. This molecule came in with a Delta heart rate in experiment [8] of 77. In experiment [10], the Kb is 148 nM.
Turning to `N=C(NCCCc1c[nH]cn1)NCCC(c1ccc(Br)cc1)c1ccccn1` (stereo unspecified), the results for the Intrinsic activity in [11] and in [13] were 0.4 and 1, respectively. The Relative potency in [3] was 61; in experiment [15] it was 30.2. In addition, the pD2 in experiment [12] was 7.48; in experiment [14], 6.97. The “Delta LV” value in experiment [5] is given as 93. The Delta coronary flow in [6] worked out at 155. The Delta heart rate in experiment [8] is 101. Further, in experiment [10], the Kb is 120 nM.
